Results reported in ChEMBL document CHEMBL5712919, “ARID1A Mutations Promote P300-Dependent Endometrial Invasion through Super-Enhancer Hyperacetylation” (Cell Rep, 2020).
pIC50: −log10 of the molar value. Activity calls are given as the source filed them. The rule behind the calls is not given here.

Tests used:
[1] = Cytotoxicity against human 12Z cells assessed as reduction in cell viability after 72 hrs at 0.01 to 100 uM by calcein-AM stainig based fluorescence assay; format: toxicity; details: dose 0.01-100 µM
In short: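 12Z cells seeded at 4,000 cells/well, transfected 24 h later, then drug-treated 24 h after transfection for 48–72 hr. Viable cells were read after 1 h with 2 μg/mL calcein-AM as fluorescence.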

[2] = target: Histone acetyltransferase p300 (Homo sapiens) (UniProt Q09472); test: Inhibition of P300 in human 12Z cells transfected with shARID1A assessed as affected in H3K27ac expression at 1 uM for 24 hrs by CUT and run analysis; format: cell-based
12Z [3] = test: Inhibition of cell invasion in human 12Z cells transfected with shARID1A at 10 to 100 nM after 24 hrs by transwell invasion assay; format: functional, cell-based; details: dose 10-100 nM
In short: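 12Z cells were siRNA-transfected and drug added 24 h later. At 48 h, 30,000 cells in 0.3 mg/mL Matrigel were seeded on Matrigel-coated 8 μm transwells, with serum-free medium on top and 5% FBS medium below, drug in both chambers. After 16 hr, cells were stained with calcein-AM, unmigrated cells were removed, and five fields/well were imaged and counted.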

12Z [4] = test: Induction of cell death in human 12Z cells transfected with shARID1A assessed as increase in ratio of dead to live cells at 100 nM after 16 hrs by Matrigel based analysis; format: functional
In short: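 12Z cells were siRNA-transfected and drug-treated 24 h post-transfection. At 48 h, 10,000 cells in 0.3 mg/mL Matrigel were seeded on Matrigel-coated wells in serum-free medium with 100 nM A-485 or vehicle.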

[5] = Cytotoxicity against human 12Z cells assessed as reduction in cell viability after 6 days by crystal violet staining based assay; format: toxicity
In short: (§1)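 12Z cells seeded at 100 cells/well and, after 24 h, treated with A-485 from 10 nM to 100 μM. After 6 days, colonies stained with crystal violet and counted.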

[6] = target: Histone acetyltransferase p300 (Homo sapiens) (UniProt Q09472); test: Inhibition of P300 in human 12Z cells assessed as reduction in H3K27ac expression at 0.01 to 100 uM for 24 hrs by western blot analysis; format: cell-based; details: dose 0.01-100 µM
In short: (§2)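 Histones were acid-extracted from A-485-treated 12Z cells with 0.2 N HCl in the presence of sodium butyrate. Extracts were run on a 15% SDS-PAGE gel and blotted with H3K27ac (1:1,000) and total H3 (1:2,000) antibodies, with IRDye 800CW secondary and fluorescence imaging.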

[7] = Cytotoxicity against human 12Z cells transfected with control shRNA assessed as reduction in cell viability at 0.01 to 100 uM after 72 hrs by crystal violet staining fluorescence assay; format: toxicity, cell-based; details: dose 0.01-100 µM
[8] = target: Histone acetyltransferase p300 (Homo sapiens) (UniProt Q09472); test: Inhibition of P300 in human 12Z cells assessed as reduction in H3K27ac expression at 316 nM for 24 hrs by western blot analysis; format: cell-based; in short: as §2
[9] = Cytotoxicity against human 12Z cells transfected with shARID1A assessed as reduction in cell viability after 6 days by crystal violet staining based assay; format: functional; details: 144 h; in short: as §1
[10] = target: Histone acetyltransferase p300 (Homo sapiens) (UniProt Q09472); test: Inhibition of P300 in human 12Z cells transfected with shARID1A assessed as decrease in SERPINE1 RNA expression at 100 nM for 24 hrs by Western blot analysis; format: cell-based
12Z [11] = test: Inhibition of cell migration in human 12Z cells transfected with shARID1A at 31 to 316 nM after 24 hrs by Matrigel based analysis; format: functional; details: dose 31-316 nM, in the assay text read “culture-insert gap assay” for “Matrigel based analysis”
In short: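 12Z cells (4,000/well) in 4-well culture inserts were transduced with control or shARID1A lentivirus (MOI 100). Serum-free medium with drug or vehicle was added after 24 hr, and inserts were removed at 16 hr. Front distances at 16 points were imaged at 0 and 24 hr, and migration was taken as the 0 h minus 24 h mean distance.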

12Z [12] = test: Growth inhibition of human 12Z cells transfected with shARID1A assessed as reduction in cell viability at 0.01 to 100 uM after 72 hrs by crystal violet staining fluorescence assay; format: functional, cell-based; details: dose 0.01-100 µM
12Z [13] = test: Induction of anchorage-dependent cell death in human 12Z cells assessed as increase in caspase3/7 level at 100 nM after 24 hrs by caspase-Glo 3/7 assay; format: functional, cell-based
In short: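 The Caspase-Glo 3/7 assay was run in suspension. siRNA-transfected 12Z cells (48 hr), drug-treated for 24 hr, were seeded at 10,000 cells/well on cell-repellent plates in serum-free DMEM/F12 with A-485 or vehicle. After 24 hr, Caspase-Glo reagent was added 1:1 and incubated 1 hr at 37°C before reading luminescence.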

[14] = target: Histone acetyltransferase p300 (Homo sapiens) (UniProt Q09472); test: Inhibition of P300 in human 12Z cells transfected with shARID1A assessed as decrease in SERPINE1 RNA expression at 100 nM by RNA-seq analysis; format: cell-based
[15] = Cytotoxicity against human 12Z cells transfected with control shRNA assessed as reduction in cell viability after 6 days by crystal violet staining based assay; format: toxicity; in short: as §1

Chain of Histone acetyltransferase p300 (Homo sapiens) (Q09472 whole entry): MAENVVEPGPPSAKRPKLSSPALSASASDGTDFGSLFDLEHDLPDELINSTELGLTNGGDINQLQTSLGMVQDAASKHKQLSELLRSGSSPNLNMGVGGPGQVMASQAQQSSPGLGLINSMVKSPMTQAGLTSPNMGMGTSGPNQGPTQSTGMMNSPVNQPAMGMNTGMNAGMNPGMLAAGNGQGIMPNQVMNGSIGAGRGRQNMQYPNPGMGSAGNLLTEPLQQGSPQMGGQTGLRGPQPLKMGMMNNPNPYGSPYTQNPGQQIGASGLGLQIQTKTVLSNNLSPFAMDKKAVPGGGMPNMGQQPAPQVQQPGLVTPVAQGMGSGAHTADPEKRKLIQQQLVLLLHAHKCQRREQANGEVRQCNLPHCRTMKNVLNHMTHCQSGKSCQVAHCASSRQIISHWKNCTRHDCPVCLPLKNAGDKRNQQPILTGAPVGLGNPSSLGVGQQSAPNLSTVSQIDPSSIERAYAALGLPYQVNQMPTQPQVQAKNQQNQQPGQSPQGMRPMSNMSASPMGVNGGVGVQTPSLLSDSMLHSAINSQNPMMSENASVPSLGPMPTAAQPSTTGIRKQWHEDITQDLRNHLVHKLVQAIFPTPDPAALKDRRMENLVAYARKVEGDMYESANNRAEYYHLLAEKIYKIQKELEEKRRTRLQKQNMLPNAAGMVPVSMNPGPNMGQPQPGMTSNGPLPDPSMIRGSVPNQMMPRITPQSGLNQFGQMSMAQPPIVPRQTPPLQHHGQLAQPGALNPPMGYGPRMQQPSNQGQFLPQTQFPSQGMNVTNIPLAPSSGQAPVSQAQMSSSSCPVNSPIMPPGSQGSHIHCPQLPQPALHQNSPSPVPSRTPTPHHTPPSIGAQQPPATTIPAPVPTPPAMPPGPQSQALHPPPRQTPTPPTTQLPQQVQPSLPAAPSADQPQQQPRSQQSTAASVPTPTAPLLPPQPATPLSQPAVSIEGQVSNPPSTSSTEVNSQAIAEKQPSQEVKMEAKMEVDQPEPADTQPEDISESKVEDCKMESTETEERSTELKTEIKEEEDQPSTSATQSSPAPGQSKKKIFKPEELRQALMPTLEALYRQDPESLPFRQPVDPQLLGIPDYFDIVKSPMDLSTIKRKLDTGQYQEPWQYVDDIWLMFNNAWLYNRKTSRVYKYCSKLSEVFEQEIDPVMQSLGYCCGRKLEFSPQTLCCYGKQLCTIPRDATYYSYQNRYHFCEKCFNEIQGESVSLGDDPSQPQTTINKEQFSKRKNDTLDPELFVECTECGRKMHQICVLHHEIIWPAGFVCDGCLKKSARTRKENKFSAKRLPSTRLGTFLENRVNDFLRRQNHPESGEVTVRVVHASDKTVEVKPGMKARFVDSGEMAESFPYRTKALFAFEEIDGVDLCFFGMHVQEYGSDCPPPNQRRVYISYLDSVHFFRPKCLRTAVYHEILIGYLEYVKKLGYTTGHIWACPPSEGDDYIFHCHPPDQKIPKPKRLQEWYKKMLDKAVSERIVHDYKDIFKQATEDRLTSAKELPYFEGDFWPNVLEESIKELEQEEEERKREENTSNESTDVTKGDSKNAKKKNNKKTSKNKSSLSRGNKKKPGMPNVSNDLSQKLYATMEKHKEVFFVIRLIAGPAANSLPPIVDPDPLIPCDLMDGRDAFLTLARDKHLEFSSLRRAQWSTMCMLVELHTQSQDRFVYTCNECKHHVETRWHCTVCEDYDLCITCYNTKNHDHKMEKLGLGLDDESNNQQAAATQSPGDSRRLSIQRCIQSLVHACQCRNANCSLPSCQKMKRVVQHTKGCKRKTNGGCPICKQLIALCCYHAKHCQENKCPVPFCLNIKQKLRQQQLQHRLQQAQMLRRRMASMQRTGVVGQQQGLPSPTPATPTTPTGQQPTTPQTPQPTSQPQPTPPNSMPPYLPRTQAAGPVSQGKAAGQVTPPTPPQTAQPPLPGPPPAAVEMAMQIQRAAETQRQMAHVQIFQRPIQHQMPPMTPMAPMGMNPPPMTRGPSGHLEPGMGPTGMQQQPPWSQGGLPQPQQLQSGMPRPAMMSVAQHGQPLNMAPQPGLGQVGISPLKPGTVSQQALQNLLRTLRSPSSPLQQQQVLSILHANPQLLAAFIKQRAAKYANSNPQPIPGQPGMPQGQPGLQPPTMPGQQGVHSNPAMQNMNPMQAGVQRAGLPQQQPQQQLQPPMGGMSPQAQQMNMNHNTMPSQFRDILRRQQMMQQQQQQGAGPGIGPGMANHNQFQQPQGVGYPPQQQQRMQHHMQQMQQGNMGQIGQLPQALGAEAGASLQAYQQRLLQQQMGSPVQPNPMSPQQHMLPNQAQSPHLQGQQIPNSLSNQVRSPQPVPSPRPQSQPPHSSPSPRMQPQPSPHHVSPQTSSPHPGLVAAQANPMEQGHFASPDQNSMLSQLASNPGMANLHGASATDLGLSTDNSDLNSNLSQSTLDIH

CNC(=O)Nc1ccc2c(c1)CC[C@@]21OC(=O)N(CC(=O)N(Cc2ccc(F)cc2)[C@@H](C)C(F)(F)F)C1=O [A-485]
Activity [1]: Toxic | inhibition [2]: Active | inhibition (12Z [3]): Active | Activity (12Z [4]): Active | IC50 at 6 days [5]: 3.32 µM | inhibition [6]: Active | Activity [7]: Toxic | inhibition [8]: Active | pIC50 [9]: 5.27 | inhibition [10]: Active | inhibition (12Z [11]): Active | growth inhibition (GI) (12Z [12]): Active | Activity (12Z [13]): Active | inhibition [14]: Active | IC50 at 6 days [15]: 3.61 µM
